The source of these data is ChEMBL document CHEMBL4342502, “Synthesis and Antichlamydial Activity of Molecules Based on Dysregulators of Cylindrical Proteases” (J Med Chem, 2020).

SMILES strings stand for the structures. In brackets after ≈: the same amount, converted by molar mass. Activity calls are given as the source filed them. The rule behind the calls is not given here.

Data set [1] has as its system HaCaT. The data set can be described thus: Cytotoxicity against immortal human HaCaT cells assessed as reduction in cell viability at 50 ug/ml after 24 hrs by CCK-8 assay. Type of data set: cell-based. The method in brief: (§1)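 HeLa 229 and HaCaT cells in DMEM with 10% FBS and 1% penicillin/streptomycin, 37 °C, 5% CO2, seeded at 5000 cells/well. Next day treated with 50 μg/mL in triplicate, with matching DMSO controls. After 24 h, CCK-8 added for 2 h; corrected absorbance read at 450 nm.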

The test system of data set [2] is Chlamydia trachomatis. Nature of the data set: Bacteriostatic activity against Chlamydia trachomatis Serovar LGV-L2 infected in Hep2 cells assessed as reduction of inclusion size at 50 ug/ml treated at 8 hrs post infection and incubated for 16 hrs followed by compound washout and further incubated for 24 hrs by immunofluorescence staining based microscopic assay. Type of data set: functional, organism-based. The method, boiled down:
(§2)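 Medium was then removed, wells washed three times with Hanks' balanced salt solution, and compound-free medium added; incubation continued 24 h. Read-out by IFU re-infection and anti-MOMP immunofluorescence, as in the IFU protocol.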

Data set [3] is described as follows: Drug metabolism in human liver microsomes assessed as 1-[4-[(4-chlorophenyl)methyl]piperazin-1-yl]-2-methyl-2-[[5-(trifluoromethyl)-2-pyridyl]sulfonyl]propan-1-one formation at 1 ug/ml after 10 to 60 mins by LC-MS/MS analysis. The data set is classed as ADME, Microsome. (In general: Microsomes from liver hold many membrane-bound enzymes, among them those of drug oxidation.)

The target in data set [4] is ATP-dependent Clp protease proteolytic subunit (Escherichia coli (strain K12)) (UniProt P0A6G7). Nature of the data set: Activation of recombinant Escherichia coli ClpP assessed as induction of casein degradation at 0.1 to 1 uM using FITC-labelled casein as substrate pretreated with enzyme for 30 mins followed by substrate addition and measured every 3 mins for 3 hrs in absence of AAA+ chaperone by fluorescence based tecan-plate reader assay. The method in brief: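 Recombinant C-terminal His6-tagged ClpP, expressed in a clpAPX-null E. coli strain and purified (mammalian ClpP without mitochondrial signal, codon-optimized). ClpP at 1 or 0.1 μM (E. coli), 1 μM (human, mouse) or 6 μM (chlamydial ClpP1 and ClpP2) preincubated with compound or DMSO, 30 min, 32 °C, in HEPES pH 7.6/KCl/MgCl2/DTT/glycerol buffer. 20 μM FITC-casein then added. Fluorescence (ex 490/em 525 nm) read every 3 min for 3 h. At least three runs on at least two protein preparations.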
Chain of ATP-dependent Clp protease proteolytic subunit (Escherichia coli (strain K12)) (P0A6G7 whole entry): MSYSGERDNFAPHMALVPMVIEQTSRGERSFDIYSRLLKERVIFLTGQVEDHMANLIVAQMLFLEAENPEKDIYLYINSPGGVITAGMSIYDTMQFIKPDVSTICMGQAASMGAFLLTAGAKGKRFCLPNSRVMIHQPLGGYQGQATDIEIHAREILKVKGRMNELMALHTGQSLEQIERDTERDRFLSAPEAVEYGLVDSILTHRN

Data set [5] relates to Chlamydia trachomatis. Nature of the data set: Anti-chlamydial activity against Chlamydia trachomatis Serovar LGV-L2 infected in Hep2 cells assessed as reduction in chlamydial inclusion growth by measuring appearance of small and irregular inclusions at 50 ug/ml treated at 8 hrs post-infection and 24 hrs later re-infecting fresh Hep2 cells monolayer with infected cells and measured at 24 hrs post re-infection by immunofluorescence staining based microscopy analysis. The data set is classed as functional, organism-based. The method, boiled down: (§3)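 HEp-2 cells in DMEM with 10% FBS, infected with C. trachomatis L2 at MOI 1. Compounds added 8 hpi in triplicate; DMSO stocks at 50 mg/mL. At 24 hpi lysates collected in sucrose storage medium, frozen at −80 °C, and used to infect fresh HEp-2 monolayers in 10-fold dilutions. After 24 h, stained with goat anti-MOMP and Alexa488 secondary. Inclusions counted in 15 fields at 20x; IFU = mean count per field corrected for dilution.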

For data set [6], the system named is Chlamydia trachomatis. Nature of the data set: Anti-Chlamydial activity against Chlamydia trachomatis Serovar LGV-L2 infected in Hep2 cells assessed as reduction in size and number of chlamydial inclusion at 5.2 to 50 ug/ml treated at 8 hrs post-infection and 24 hrs later re-infecting fresh Hep2 cells monolayer with infected cells and measured at 24 hrs post re-infection by immunofluorescence staining based microscopy analysis. Type of data set: functional, organism-based. The method, boiled down: as §3

Data set [7] deals with Chlamydia trachomatis. Nature of the data set: Anti-chlamydial activity against Chlamydia trachomatis Serovar LGV-L2 infected in Hep2 cells assessed as reduction in chlamydial inclusion yield at 50 ug/ml treated at 8 hrs post infection and incubated for 16 hrs followed by compound washout and further incubated for 48 hrs by immunofluorescence staining based microscopic assay. The data set is classed as functional, organism-based.

The test system of data set [8] is Chlamydia trachomatis. The data set can be described thus: Bacteriostatic activity against Chlamydia trachomatis Serovar LGV-L2 infected in Hep2 cells assessed as loss of inclusion morphology at 50 ug/ml treated at 8 hrs post infection and incubated for 16 hrs followed by compound washout and further incubated for 24 hrs by immunofluorescence staining based microscopic assay. Type of data set: functional, organism-based. The method, boiled down: as §2

For data set [9], the system named is Chlamydia trachomatis. The data set can be described thus: Anti-chlamydial activity against Chlamydia trachomatis Serovar LGV-L2 infected in Hep2 cells assessed as reduction in chlamydial inclusion yield at 50 ug/ml treated at 8 hrs post infection and incubated for 16 hrs followed by compound washout and further incubated for 24 hrs by immunofluorescence staining based microscopic assay. The data set is classed as functional, organism-based. The method, boiled down: as §2

The nature of data set [10]: Cytotoxicity against immortal human HaCaT cells assessed as reduction in cell viability at 50 ug/ml after 24 hrs by CCK-8 assay relative to control. Type of data set: cell-based. Particulars: read-out: INH. The method in brief:
as §1
On the technique in general: Formazan colour is commonly taken as a measure of viable cells.

The subject of data set [11] is Chlamydia trachomatis. Nature of the data set: Anti-chlamydial activity against Chlamydia trachomatis Serovar LGV-L2 infected in Hep2 cells assessed as reduction in chlamydial inclusion growth by measuring appearance of small and irregular inclusions at 50 to 100 ug/ml treated at 8 hrs post-infection and 24 hrs later re-infecting fresh Hep2 cells monolayer with infected cells and measured at 24 hrs post re-infection by immunofluorescence staining based microscopy analysis. The data set is classed as functional, organism-based. The method, boiled down: as §3

For data set [12], the system named is Chlamydia trachomatis. Nature of the data set: Anti-chlamydial activity against Chlamydia trachomatis Serovar LGV-L2 infected in Hep2 cells assessed as reduction in chlamydial inclusion growth treated at 8 hrs post-infection and 24 hrs later re-infecting fresh Hep2 cells monolayer with infected cells and measured at 24 hrs post re-infection by immunofluorescence staining based microscopy analysis. Type of data set: functional, organism-based. The method in brief:
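HEp-2 cells grown in DMEM with 2% L-glutamine and 10% FBS at 37 °C. Infected with C. trachomatis L2 at MOI 1, with compound added in triplicate at 8 hpi. At 24 hpi, lysates were collected in sucrose storage medium, frozen at −80 °C and passed as 10-fold dilutions onto fresh HEp-2. After 24 h, stained with goat anti-MOMP then Alexa488 secondary. IFU taken as mean inclusions across 15 fields (20x), corrected for dilution.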

Regarding `CC(C)(C(=O)NCCCc1ccccc1)S(=O)(=O)c1ccc(C(F)(F)F)cc1`, the Activity entry in data set [1] is recorded as “Toxic”.

For the compound `CC(C)(C(=O)N1CCN(Cc2ccc(Cl)cc2)CC1)S(=O)(=O)c1ccc(C(F)(F)F)cn1`, the inhibition entry in data set [2], in data set [5], in [6], in data set [8] and in data set [11] was “Active” in each case. Further, the Drug metabolism entry in data set [3] is reported as “Metabolite_Detected”. In addition, in data set [4], the outcome was Active. The inhibition entry in [7] and in [9] was “inactive” in each case. In addition, in [10], the cytotoxicity at 24 h, 50 ug/ml is 50%. For the same compound, the inhibition result in data set [12] was “Dose-dependent effect”. Also, the 50% inhibitory concentration (IC50) in data set [12] (Serovar LGV-L2, HEp-2) stood at 5.2 µg/mL (≈ 10.6 µM).

As a reminder, the IC50 is the concentration at which inhibition is half-maximal.
